ChEMBL document CHEMBL1141215, “Design, synthesis, and microbiological evaluation of new Candida albicans CYP51 inhibitors” (2005)
≈ marks a conversion by molar mass, not a printed value.

Legend:
Candida albicans = experiment: Antifungal activity against Candida albicans; type: functional; conditions: CA-6
Outline: (§1)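 Broth microdilution per NCCLS M27-A in RPMI 1640 buffered with 0.165 M MOPS, pH 7. Strains were C. albicans CA-6 (vaginal clinical isolate) and C. krusei ATCC 6258. Inocula came from 24 h cultures on Sabouraud dextrose agar at 28 °C, washed in saline and counted by hemocytometer. Serial dilutions ran 0.9–500 µg/mL. MIC was the lowest concentration giving 80% turbidity reduction versus drug-free control.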

Pichia kudriavzevii = experiment: Antifungal activity against Candida krusei; type: functional; conditions: 6258; outline: as §1
Mus musculus [1] = experiment: Survival of mouse administered at 14 mg/kg/day, ip; type: functional, CD1; conditions: route intraperitoneal
Outline: (§2)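 Female CD1 mice (8–10 weeks, 25–30 g), 10 per group, infected iv via lateral tail vein with 1×10^5 C. albicans CA-6 cells (24 h Sabouraud culture at 28 °C, saline-washed). Dosing was ip at 14 mg/kg in DMSO/H2O (1:4), 2 h before infection and then daily for 8 days. Median survival time was compared by Mann–Whitney U test, and dead/total was counted at day 30.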

Mus musculus [2] = experiment: Median survival time in mouse at 14 mg/kg/day, ip; type: functional, CD1; conditions: route intraperitoneal; outline: as §2

SMILES | MIC (Candida albicans) | MIC (Pichia kudriavzevii) | Survival (Mus musculus [1]) | MST (Mus musculus [2])
CN1C(=O)CSc2ccc(C(O)Cn3ccnc3)cc21 (stereo not drawn) | 62.5 µg/mL (≈ 216 µM) | 250 µg/mL (≈ 864 µM) | – | –
CN1C(=O)COc2ccc(C(Cn3ccnc3)OCc3ccc(Cl)cc3)cc21 (stereo not drawn) | 7.8 µg/mL (≈ 19.6 µM) | 15.6 µg/mL (≈ 39.2 µM) | – | –
CCCCC1Oc2ccc(C(O)Cn3ccnc3)cc2N(C)C1=O (stereo not drawn) | 125 µg/mL (≈ 379 µM) | 125 µg/mL (≈ 379 µM) | 9 days | 14 days
CCCCOC1Sc2ccc(C(O)Cn3ccnc3)cc2N(C)C1=O (stereo not drawn) | 31.2 µg/mL (≈ 86.3 µM) | 125 µg/mL (≈ 346 µM) | 9 days | 14 days
CCCCC1Sc2ccc(C(O)Cn3ccnc3)cc2N(C)C1=O (stereo not drawn) | 31.2 µg/mL (≈ 90.3 µM) | 250 µg/mL (≈ 724 µM) | 9 days | 14 days
CN1C(=O)CSc2ccc(C(Cn3ccnc3)OCc3ccc(Cl)cc3)cc21 (stereo not drawn) | < 1.8 µg/mL | 15.6 µg/mL (≈ 37.7 µM) | – | –
CCCCOC1Oc2ccc(C(O)Cn3ccnc3)cc2N(C)C1=O (stereo not drawn) | 125 µg/mL (≈ 362 µM) | 31.2 µg/mL (≈ 90.3 µM) | 4 days | 12 days
CN1C(=O)COc2ccc(C(O)Cn3ccnc3)cc21 (stereo not drawn) | 250 µg/mL (≈ 915 µM) | 31.2 µg/mL (≈ 114 µM) | – | –
OC(Cn1cncn1)(Cn1cncn1)c1ccc(F)cc1F [FLUCONAZOLE] | < 1.8 µg/mL | 62.5 µg/mL (≈ 204 µM) | 23 days | >30 days
